Test results from ChEMBL document CHEMBL4265871, “Novel alkylated azoles as potent antifungals” (Eur J Med Chem, 2017).
Converted amounts (≈) assume the structure as drawn. The source made the active and inactive calls. The calls are words filed in the database; no cut-off is given here.

Columns and labels:
[1] = system: Candida albicans; test: Antifungal activity against ITC and FLC-resistant Candida albicans ATCC MYA-90819 incubated for 48 hrs by modified CLSI M27-A3 protocol based method; type: functional; settings: ATCC MYA-90819, 48 h
[2] = system: Candida albicans; test: Induction of membrane permeabilization in Candida albicans ATCC 10231 at 1 to 4 times MIC incubated for 1 hr by propidium iodide staining based fluorescence microscopy; type: functional, organism-based
In short: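 C. albicans ATCC 10231 treated at 1× and 4× MIC and stained with propidium iodide, a membrane-impermeant dye, to detect membrane damage. Untreated cells, FLC (7.8 µg/mL) and KANB (C14) (7.8 µg/mL) serve as comparators.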

[3] = Selectivity index, ratio of […] for toxicity in human BEAS2B cells to MIC50 for antifungal activity against Aspergillus nidulans ATCC 38163; type: cell-based; settings: BEAS-2B cells, read-out: Selectivity Index
[4] = Hemolytic activity in mouse erythrocytes assessed as hemolysis level at 125 ug/ml incubated for 1 hr at 37 degC; type: ADME, cell-based, Erythrocyte; settings: read-out: Activity
In short: (§1)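 Mouse erythrocytes incubated 1 h at 37 °C with test agents over 1.95 to 125 µg/mL. Percent lysis is read for each concentration.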

[5] = Selectivity index, ratio of EC50 for toxicity in human A549 cells to MIC50 for antifungal activity against ITC and FLC-susceptible Candida albicans ATCC MYA-2310; type: cell-based; settings: read-out: Selectivity Index
In short: (§2)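 Selectivity index is the EC50 against the mammalian line (A549 or BEAS-2B) divided by the MIC against the given fungal strain.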

[6] = Selectivity index, ratio of […] for toxicity in human A549 cells to MIC50 for antifungal activity against Aspergillus flavus ATCC MYA-3631; type: cell-based; settings: read-out: Selectivity Index
[7] = Hemolytic activity in mouse erythrocytes assessed as hemolysis level at 15.6 ug/ml incubated for 1 hr at 37 degC; type: ADME, cell-based, Erythrocyte; settings: read-out: Activity; in short: as §1
[8] = system: BEAS-2B; test: Toxicity in human BEAS2B cells assessed as reduction in cell viability up to 7.8 ug/ml incubated for 24 hrs by resazurin dye based assay
[9] = Selectivity index, ratio of EC50 for toxicity in human BEAS2B cells to MIC50 for antifungal activity against ITC and FLC-resistant Candida albicans ATCC MYA-90819; type: cell-based; settings: BEAS-2B cells, read-out: Selectivity Index
In short: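 Ratio of the compound's EC50 against BEAS-2B cells to its MIC against the named C. albicans strain. […] For C. albicans strains other than ATCC 10231, trailing growth meant MIC-2 was taken, meaning 50% growth inhibition.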

[10] = system: Candida albicans; test: Antifungal activity against Candida albicans ATCC 10231 incubated for 48 hrs by modified CLSI M27-A3 protocol based method; type: functional; settings: ATCC 10231, 48 h, read-out: MIC100
In short: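 For C. albicans ATCC 10231, C. krusei ATCC 6258 and C. parapsilosis ATCC 22019, MIC-0 was read, meaning complete growth inhibition. For azole controls, MIC-2 (50% growth inhibition) was reported instead. Caspofungin and voriconazole were tested here; other controls came from earlier work.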

[11] = Selectivity index, ratio of EC50 for toxicity in human A549 cells to MIC50 for antifungal activity against Candida glabrata ATCC 2001; type: cell-based; settings: read-out: Selectivity Index; in short: as §2
[12] = system: Candida albicans; test: Antifungal activity against ITC and FLC-resistant Candida albicans ATCC 1237 incubated for 48 hrs by modified CLSI M27-A3 protocol based method; type: functional; settings: ATCC 1237, 48 h
In short: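 Because these Candida strains show trailing growth, MIC-2 was read, meaning 50% growth inhibition. Caspofungin and voriconazole were tested here; other controls came from earlier work.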

[13] = system: Aspergillus flavus; test: Antifungal activity against Aspergillus flavus ATCC MYA-3631 incubated for 48 hrs by CLSI M38-A2 protocol based method; type: functional; settings: ATCC MYA-3631, 48 h, read-out: MIC100
[14] = Selectivity index, ratio of EC50 for toxicity in human BEAS2B cells to MIC for antifungal activity against Candida parapsilosis ATCC 22019; settings: BEAS-2B cells
[15] = system: Aspergillus terreus; test: Antifungal activity against Aspergillus terreus ATCC MYA-3633 incubated for 48 hrs by CLSI M38-A2 protocol based method; type: functional; settings: ATCC MYA-3633, 48 h, read-out: MIC100
[16] = Selectivity index, ratio of […] for toxicity in human A549 cells to MIC50 for antifungal activity against Aspergillus terreus ATCC MYA-3633; type: cell-based; settings: read-out: Selectivity Index
[17] = Selectivity index, ratio of […] for toxicity in human BEAS2B cells to MIC50 for antifungal activity against Aspergillus terreus ATCC MYA-3633; type: cell-based; settings: BEAS-2B cells, read-out: Selectivity Index
[18] = Selectivity index, ratio of EC50 for toxicity in human A549 cells to MIC100 for antifungal activity against Candida albicans ATCC 10231; type: cell-based; settings: read-out: Selectivity Index; in short: as §2
[19] = system: Candida albicans; test: Fungistatic activity against Candida albicans ATCC 10231 at 0.5 times MIC incubated for 3 to 12 hrs by time kill assay; type: functional, organism-based
[20] = system: Candida albicans; test: Fungistatic activity against Candida albicans ATCC 10231 assessed as reduction in microbial growth at 1 times MIC incubated for 24 hrs by time kill assay; type: functional
[21] = system: Candida albicans; test: Antifungal carryover activity against Candida albicans ATCC 10231 assessed as 25% reduction in colony counts at 0.5 to 4 times MIC
[22] = system: Candida albicans; test: Fungistatic activity against Candida albicans ATCC 10231 at 1 times MIC incubated for 3 to 12 hrs by time kill assay; type: functional, organism-based
[23] = system: Candida albicans; test: Effect on growth of Candida albicans ATCC 10231 assessed as increase in microbial growth at 0.5 times MIC incubated for 24 hrs by time kill assay; type: functional
[24] = system: Candida albicans; test: Antifungal activity against Candida albicans ATCC 10231 at 0.5 to 4 times MIC incubated for 3 to 24 hrs by time kill assay
[25] = system: Candida albicans; test: Effect on sterol composition in Candida albicans ATCC 10231 assessed as 14-alpha-methyl-ergosta-8,24(28)dien-3beta,6alpha-diol level at 0.125 ug/mL incubated for […] by GC-MS analysis
[26] = system: Candida albicans; test: Fungicidal activity against Candida albicans ATCC 10231 assessed as reduction in microbial growth at 4 times MIC incubated for 6 hrs by time kill assay; type: functional
[27] = system: BEAS-2B; test: Toxicity in human BEAS2B cells assessed as cell viability at 15.6 ug/ml incubated for 24 hrs by resazurin dye based assay
[28] = system: A549; test: Toxicity in human A549 cells assessed as cell viability at 15.6 ug/ml incubated for 24 hrs by resazurin dye based assay; settings: a549, 24 h
[29] = system: Candida albicans; test: Effect on sterol composition in Candida albicans ATCC 10231 assessed as eburicol level at 0.125 ug/mL incubated for […] by GC-MS analysis
[30] = system: Candida albicans; test: Effect on sterol composition in Candida albicans ATCC 10231 assessed as lanosterol level at 0.125 ug/mL incubated for 10 mins by GC-MS analysis (reference value: 4.17%)

| SMILES | MIC50 [1] | Activity [2] | selectivity ratio [3] | hemolysis at 1 h, 125 ug/ml [4] | selectivity ratio [5] | selectivity ratio [6] | hemolysis at 1 h, 15.6 ug/ml [7] | selectivity ratio [9] | MIC [10] | selectivity ratio [11] | MIC50 [12] | MIC [13] | selectivity ratio [14] | MIC [15] | selectivity ratio [16] | selectivity ratio [17] | selectivity ratio [18] | Activity [19] | Activity [20] | Activity [21] | further results |
| --- | --- | --- | --- | --- | --- | --- | --- | --- | --- | --- | --- | --- | --- | --- | --- | --- | --- | --- | --- | --- | --- |
| CCCCCCCCC(O)(Cn1cncn1)c1ccc(F)cc1F (stereo not given) | 5.8 µM (≈ 1.96 µg/mL) | inactive | 27 | 97.1% | 6 | 0.4 | 66.7% | 7 | 5.8 µM (≈ 1.96 µg/mL) | 6 | 5.8 µM (≈ 1.96 µg/mL) | 92.8 µM (≈ 31.3 µg/mL) | 217 | 23.1 µM (≈ 7.79 µg/mL) | 2 | 2 | 6 | – | – | – | Activity [8]: Non-Toxic |
| CCCCCCC(O)(Cn1cncn1)c1ccc(F)cc1F (stereo not given) | 6.3 µM (≈ 1.95 µg/mL) | inactive | 65 | 60.9% | 9 | 2 | 8.2% | 16 | 6.3 µM (≈ 1.95 µg/mL) | 9 | 6.3 µM (≈ 1.95 µg/mL) | 50.4 µM (≈ 15.6 µg/mL) | 1040 | 25.2 µM (≈ 7.8 µg/mL) | 4 | 4 | 18 | Active | 1 log10CFU | inactive | Activity [22]: Active; Activity [23]: 1 log10CFU; Activity [24]: Dose-dependent effect |
| CCCCCCC(O)(Cn1cncn1)c1ccc(Cl)cc1Cl (stereo not given) | 5.7 µM (≈ 1.95 µg/mL) | inactive | 58 | 105% | 10 | 5 | 105% | 14 | 0.7 µM (≈ 0.24 µg/mL) | 10 | 5.7 µM (≈ 1.95 µg/mL) | 11.4 µM (≈ 3.9 µg/mL) | 933 | 11.4 µM (≈ 3.9 µg/mL) | 5 | 7 | 83 | Active | 0.25 log10CFU | inactive | Activity [25]: 18.81%; Activity [26]: 1.25 log10CFU; viability [27]: > 85%; viability [28]: > 85%; Activity [22]: Active; Activity [29]: 2.93%; Activity [30]: 19.3%; Activity [23]: 1 log10CFU; Activity [24]: Dose-dependent effect |
